Reference: ChEMBL document CHEMBL4017507 (J Med Chem, 2017)

How the values were obtained:
Human betaherpesvirus 5 [1] = assay: Antiviral activity against human cytomegalovirus Davis infected in human HEL cells assessed as inhibition of virus-induced cytopathic effect; format: functional, cell-based; conditions: Human betaherpesvirus 5, Davis
In short: (§1)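 Confluent HEL fibroblast monolayers were inoculated in 96-well plates with 100 CCID50 of virus in the presence of serially varied compound concentrations. Cytopathicity was scored once untreated infected controls reached full CPE.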

Human alphaherpesvirus 1 [2] = assay: Antiviral activity against ACV-resistant thymidine kinase deficient Herpes simplex virus 1 KOS infected in human HEL cells assessed as inhibition of virus-induced cytopathic effect; format: functional, cell-based; conditions: Human alphaherpesvirus 1, KOS; in short: as §1
HEL = assay: Cytotoxicity against human HEL cells assessed as cell growth inhibition by cell counting method; format: cell-based
MT4 = assay: Cytotoxicity against human MT4 cells assessed as reduction in cell viability by cell counting method; format: cell-based
In short: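 MT-4 cultures, untreated or treated, were assessed with an automated cell counter using propidium iodide staining to enumerate total and dead cells.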

[3] = Cytotoxicity against human HEL cells assessed as alteration to cell morphology by microscopic analysis; format: cell-based
In short: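 Minimal cytotoxic concentration is the compound concentration giving a microscopically visible alteration of HEL cell morphology, scored in the antiviral assay cultures.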

CCRF-CEM = assay: Cytostatic activity human CEM cells assessed as reduction in cell viability after 72 hrs by cell counting method; format: cell-based; conditions: ccrf-cem, 72 h
In short: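 (5–7.5) × 10^? CEM cells per well were grown with compound for 72 h at 37 °C under humidified CO2. Cells were counted in a Coulter counter.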

Human alphaherpesvirus 2 = assay: Antiviral activity against Herpes simplex virus 2 G infected in human HEL cells assessed as inhibition of virus-induced cytopathic effect; format: functional, cell-based; conditions: Human alphaherpesvirus 2, strain G; in short: as §1
Human alphaherpesvirus 3 [4] = assay: Antiviral activity against thymidine kinase deficient Varicella-Zoster virus 07-1 infected in human HEL cells assessed as inhibition of virus-induced cytopathic effect; format: functional, cell-based; conditions: Human alphaherpesvirus 3, 07-1, HEL
In short: (§2)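 Confluent HEL fibroblast cultures were inoculated with 20 PFU of VZV in the presence of varying compound concentrations. Plaque formation was recorded once untreated infected controls reached completion.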

Human alphaherpesvirus 3 [5] = assay: Antiviral activity against Varicella-Zoster virus OKA infected in human HEL cells assessed as inhibition of virus-induced cytopathic effect; format: functional, cell-based; conditions: Human alphaherpesvirus 3, strain Oka vaccine; in short: as §2
Human betaherpesvirus 5 [6] = assay: Antiviral activity against human cytomegalovirus AD-169 infected in human HEL cells assessed as inhibition of virus-induced cytopathic effect; format: functional, cell-based; conditions: Human betaherpesvirus 5, AD-169, HEL; in short: as §1
Human alphaherpesvirus 1 [7] = assay: Antiviral activity against Herpes simplex virus 1 KOS infected in human HEL cells assessed as inhibition of virus-induced cytopathic effect; format: functional, cell-based; conditions: Human alphaherpesvirus 1, KOS; in short: as §1
[8] = test system: Human immunodeficiency virus 1; assay: Antiviral activity against HIV1 X4LAI.04 infected in human MT4 cells assessed as decrease in viral replication by p24gag-based luminex assay; format: functional, cell-based; conditions: Human immunodeficiency virus 1, X4LAI.04, MT4
In short: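 10^6 MT-4 cells were infected with HIV-1 X4LAI.04 (7 ng p24) for 2 h at 37 °C, then washed with PBS and resuspended. Compounds were added and cultures were kept 3 days at 37 °C. Supernatant p24 was measured by bead-based Luminex. Inhibition was calculated as (1 − p24 treated/p24 untreated) × 100, and EC50 was derived from it.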

[9] = test system: Human immunodeficiency virus 1; assay: Antiviral activity against HIV1 X4LAI.04 infected in human tonsillar tissues assessed as inhibition of virus-induced cytopathic effect by p24gag-based luminex assay; format: functional; conditions: Human immunodeficiency virus 1, X4LAI.04
In short: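 Tonsillectomy tissue blocks of 2–3 mm³ were cultured on collagen sponge gels at the air–liquid interface, 27 blocks per donor per condition. Blocks were pretreated with compound overnight, infected with HIV-1 X4LAI.04 and cultured 12 days, with drug replenished at each medium change every 3 days. Medium p24 was measured by Luminex. Inhibition was calculated against untreated tissue, and EC50 was derived from it.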

| Structure (SMILES) | EC50 (Human betaherpesvirus 5 [1]) [µM] | EC50 (Human alphaherpesvirus 1 [2]) [µM] | CC50 (HEL) [µM] | IC50 (MT4) [µM] | MCC [3] [µM] | CC50 (CCRF-CEM) [µM] | EC50 (Human alphaherpesvirus 2) [µM] | EC50 (Human alphaherpesvirus 3 [4]) [µM] | EC50 (Human alphaherpesvirus 3 [5]) [µM] | EC50 (Human betaherpesvirus 5 [6]) [µM] | EC50 (Human alphaherpesvirus 1 [7]) [µM] | EC50 [8] [µM] | EC50 [9] [µM] |
| --- | --- | --- | --- | --- | --- | --- | --- | --- | --- | --- | --- | --- | --- |
| COc1nc(N)nc2c1ncn2CCC(COP(=O)(N[C@@H](C)C(=O)OCc1ccccc1)Oc1ccccc1)COP(=O)(N[C@@H](C)C(=O)OCc1ccccc1)Oc1ccccc1 (some centres undefined) | 37 | 100 | 25 | 20 | 50 to 100 | 19 | > 100 | 20 | 22 | > 50 | 100 | 12 |  |
| CCOC(=O)[C@H](C)NP1(=O)OCC(OCn2cnc3c(=O)[nH]c(N)nc32)CO1 (some centres undefined) |  |  |  | > 150 |  |  |  |  |  |  |  | 22 | 4.6 |
| CC(C)(NP(=O)(OCC(CO)CCn1cnc2c(=O)[nH]c(N)nc21)Oc1ccccc1)C(=O)OCc1ccccc1 (centres undefined) | > 50 | 100 | > 50 | > 150 | 50 to 100 | 252 | 39 | > 50 | > 50 | > 50 | 29 | 68 |  |
| CCC(C)(C)COC(=O)[C@H](C)NP(=O)(OCC(CO)CCn1cnc2c(OC)nc(N)nc21)Oc1cccc2ccccc12 (some centres undefined) | > 50 | ≥ 20 | 28 | 17 | 50 to 100 | 18 | 10 | 9.7 | 4.4 | 43 | 11 | 24 |  |
| C[C@H](NP(=O)(OCC(COP(=O)(N[C@@H](C)C(=O)OCc1ccccc1)Oc1cccc2ccccc12)SCn1cnc2c(=O)[nH]c(/N=C/N(C)C)nc21)Oc1cccc2ccccc12)C(=O)OCc1ccccc1 (some centres undefined) | > 50 | > 100 | 30 | 4 | 50 to 100 | 17 | > 100 | > 20 | > 20 | > 50 | > 100 | 9 |  |
| COc1nc(N)nc2c1ncn2CCC(CO)COP(=O)(N[C@@H](C)C(=O)OCc1ccccc1)Oc1cccc2ccccc12 (some centres undefined) | 50 | 20 | 49 | 12 | 50 to 100 | 27 | 20 | 23 | 17 | > 50 | 38 | 23 |  |
| CC(C)(NP(=O)(OCC(CCn1cnc2c(=O)[nH]c(N)nc21)COP(=O)(NC(C)(C)C(=O)OCc1ccccc1)Oc1ccccc1)Oc1ccccc1)C(=O)OCc1ccccc1 (centres undefined) | > 50 | > 100 | > 100 | 30 | 50 to 100 | 100 | > 100 | 20.6 | 10.3 | > 50 | > 100 | 19 |  |
| COc1nc(N)nc2c1ncn2CCC(COP(=O)(N[C@@H](C)C(=O)OCC(C)(C)C)Oc1cccc2ccccc12)COP(=O)(N[C@@H](C)C(=O)OCC(C)(C)C)Oc1cccc2ccccc12 (some centres undefined) | 20 | > 100 | 2.5 | 5 | 20 to 100 | 4.6 | > 100 | 7.7 | 4.3 | 15 | > 100 | 8.2 |  |
| COc1nc(N)nc2c1ncn2CCC(CO)COP(=O)(N[C@@H](C)C(=O)OCC(C)(C)C)Oc1cccc2ccccc12 (some centres undefined) | 40 | 15 | 7.6 | 35 | 50 to 100 | 17 | 9 | 6.2 | 2 | 50 | 9 | 41 |  |
| C[C@H](NP(=O)(OCC(CCn1cnc2c(=O)[nH]c(N)nc21)COP(=O)(N[C@@H](C)C(=O)OCc1ccccc1)Oc1ccccc1)Oc1ccccc1)C(=O)OCc1ccccc1 (some centres undefined) | > 50 | > 100 | ≥ 100 | 10 | 50 to 100 | 76 | > 100 | 41.5 | 16.3 | > 50 | > 100 | 8 |  |
| CC(C)(NP(=O)(OCC(CCn1cnc2c(=O)[nH]c(N)nc21)COP(=O)(NC(C)(C)C(=O)OCc1ccccc1)Oc1cccc2ccccc12)Oc1cccc2ccccc12)C(=O)OCc1ccccc1 (centres undefined) | > 50 | > 20 | > 100 | > 150 | 50 to 100 | > 250 | > 20 | > 50 | > 50 | > 50 | > 20 | > 150 |  |
| CCC(C)(C)COC(=O)[C@H](C)NP(=O)(OCC(CCn1cnc2c(OC)nc(N)nc21)COP(=O)(N[C@@H](C)C(=O)OCC(C)(C)CC)Oc1cccc2ccccc12)Oc1cccc2ccccc12 (some centres undefined) | > 20 | > 100 | 5 | 9 | 50 to 100 | 7.2 | > 100 | 9.5 | 6.4 | > 20 | > 100 | 5.6 |  |
| C[C@H](NP(=O)(OCC(CCn1cnc2c(Cl)nc(N)nc21)COP(=O)(N[C@@H](C)C(=O)OCc1ccccc1)Oc1ccccc1)Oc1ccccc1)C(=O)OCc1ccccc1 (some centres undefined) | > 100 | > 100 | 4 | 20 | > 100 | 14 | > 100 | 44.1 | 44 | > 100 | > 100 | 7 |  |
| COC(=O)[C@H](C)NP(=O)(OCC(CO)CCn1cnc2c(OC)nc(N)nc21)Oc1cccc2ccccc12 (some centres undefined) | 14 | > 100 | 37 | 10 | 50 to 100 | 15 | > 100 | 25 | 13 | 32 | > 100 | 16 |  |
